Read-outs that look alike come from different tables or passages of the source.
What was measured:
PARP-1 = PARP-1 (Homo sapiens, UniProt P09874); assay: PARP-1 inhibitory assay; format: biochemical
Outline: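 Wells were histone-coated overnight at 4°C, blocked, then given activated DNA in PARP-1 and assay buffers. Test compound, diluted in 10% DMSO, was added before PARP-1 enzyme, followed by 1 h at 20°C. After washing, streptavidin-HRP was added (30 min, 20°C), then chemiluminescent substrate, with luminescence read at 410 nm. IC50 from triplicate measurements.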

NF-κB p65 = NF-κB p65 (Homo sapiens, UniProt Q04206); assay: NF-κB p65 inhibitory assay; format: cell-based
K-Ras = K-Ras (Homo sapiens, UniProt P01116); assay: K-Ras inhibitory assay; format: cell-based; details: for K-Ras (HT-29) IC50: HT-29 cells, EGF 5 ng/ml
Outline: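 HT-29 cells in RPMI-1640 with penicillin/streptomycin were exposed to test compound for 3 h at 37°C, 5% CO2. They were then PBS-washed, stimulated with EGF (5 ng/ml, 2 min) and lysed with protease inhibitor. Protein was quantified, and Ras GTPase chemiluminescent ELISA used anti-K-Ras (1:5000, 1 h, room temperature) with HRP secondary and a luminescence read-out. IC50 from triplicate measurements.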

HT-29 cells = assay: SRB cytotoxicity assay; format: cell-based, human; details: for EC50: read-out: Cytotoxicity EC50
[1] = read-out: PARP-1 IC50, enzyme assay
[2] = read-out: Cytotoxicity (HT-29) IC50, HT-29 cells, 72 h, SRB

Chain of K-Ras (P01116 1-188 isoform P01116-2): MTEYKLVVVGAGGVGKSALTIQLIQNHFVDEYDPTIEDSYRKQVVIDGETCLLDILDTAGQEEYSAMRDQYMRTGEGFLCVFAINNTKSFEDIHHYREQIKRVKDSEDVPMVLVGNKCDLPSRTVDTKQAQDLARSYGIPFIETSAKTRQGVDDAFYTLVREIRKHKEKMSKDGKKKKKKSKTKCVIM
Chain of NF-κB p65 (Q04206 whole entry): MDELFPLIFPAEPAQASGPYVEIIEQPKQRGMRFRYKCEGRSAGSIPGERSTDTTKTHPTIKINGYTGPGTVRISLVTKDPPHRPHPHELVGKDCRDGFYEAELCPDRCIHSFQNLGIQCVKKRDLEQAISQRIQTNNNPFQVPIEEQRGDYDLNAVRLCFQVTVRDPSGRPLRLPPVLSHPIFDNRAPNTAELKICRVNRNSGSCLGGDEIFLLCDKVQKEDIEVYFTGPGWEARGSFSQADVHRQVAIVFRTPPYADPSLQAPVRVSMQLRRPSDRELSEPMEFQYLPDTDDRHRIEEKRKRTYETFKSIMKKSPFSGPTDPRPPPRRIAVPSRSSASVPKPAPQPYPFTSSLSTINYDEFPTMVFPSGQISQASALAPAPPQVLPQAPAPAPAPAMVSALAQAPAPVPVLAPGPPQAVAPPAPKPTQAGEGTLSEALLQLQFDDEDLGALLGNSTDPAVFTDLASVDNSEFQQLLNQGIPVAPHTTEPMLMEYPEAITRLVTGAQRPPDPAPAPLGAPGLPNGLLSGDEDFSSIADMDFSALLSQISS
Chain of PARP-1 (P09874 whole entry): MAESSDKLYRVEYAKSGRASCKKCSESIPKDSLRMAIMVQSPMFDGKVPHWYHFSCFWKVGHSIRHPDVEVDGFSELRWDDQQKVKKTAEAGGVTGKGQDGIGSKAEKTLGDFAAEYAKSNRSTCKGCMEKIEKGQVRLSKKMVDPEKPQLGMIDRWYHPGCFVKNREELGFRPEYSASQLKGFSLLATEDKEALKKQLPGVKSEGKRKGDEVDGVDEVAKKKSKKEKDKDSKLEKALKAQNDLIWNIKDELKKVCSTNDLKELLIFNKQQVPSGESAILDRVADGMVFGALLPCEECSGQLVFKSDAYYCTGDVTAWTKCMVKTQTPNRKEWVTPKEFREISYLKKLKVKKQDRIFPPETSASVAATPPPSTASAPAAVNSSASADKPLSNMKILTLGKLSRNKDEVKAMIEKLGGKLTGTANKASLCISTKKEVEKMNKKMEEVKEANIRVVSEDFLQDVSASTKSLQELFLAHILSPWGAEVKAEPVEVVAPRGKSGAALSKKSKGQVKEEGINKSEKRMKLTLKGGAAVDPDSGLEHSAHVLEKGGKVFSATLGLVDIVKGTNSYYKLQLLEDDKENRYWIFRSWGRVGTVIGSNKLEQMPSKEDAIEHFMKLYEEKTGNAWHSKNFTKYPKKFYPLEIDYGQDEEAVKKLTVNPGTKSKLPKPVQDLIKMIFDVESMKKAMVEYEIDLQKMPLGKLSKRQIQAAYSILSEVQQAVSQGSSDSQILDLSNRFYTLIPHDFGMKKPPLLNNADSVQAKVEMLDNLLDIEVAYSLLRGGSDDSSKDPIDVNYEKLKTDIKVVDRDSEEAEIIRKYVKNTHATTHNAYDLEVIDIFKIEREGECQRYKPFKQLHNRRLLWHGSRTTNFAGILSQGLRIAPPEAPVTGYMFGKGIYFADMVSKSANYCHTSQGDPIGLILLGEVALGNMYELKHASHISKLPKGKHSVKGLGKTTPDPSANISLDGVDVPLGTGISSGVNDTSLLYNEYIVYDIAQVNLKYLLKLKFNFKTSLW

Row | SMILES | NF-κB (HeLa) IC50 (NF-κB p65; p65, HeLa cells, TNFα) | IC50 (PARP-1; [1]) | K-Ras (HT-29) IC50 (K-Ras) | IC50 (HT-29 cells; [2]) | EC50 (HT-29 cells; HT-29 cells, 72 h, SRB) | other results
1 | CC=Cc1cc(OC)cc(C(C)C(O)c2cc(OC)c(OC)c(OC)c2)c1 (centres unmarked) [Compound 1] | Not active | – | – | – | – | IC50 (PARP-1): 3040 nM; NF-κB inhibitory activity (in words) (NF-κB p65; HeLa cells): no NF-κB inhibitory activity; IC50 (K-Ras): 10500 nM
2 | C=CCc1cc(OC)c(OC(C)C(OC(C)=O)c2ccc(OC)c(OC)c2)c(OC)c1 (stereo not drawn) [Compound 2, benzenemethanol, α-[(1, R)-1-[2,6-dimethoxy-4-(2-propen-1-yl)phenoxy]ethyl]-3,4-dimethoxy-1-acetate] | – | 1 nM | Not active | – | – | –
3 | C=CCc1cc(OC)c(OC(C)C(OC(C)=O)c2ccc3c(c2)OCO3)c(OC)c1 (stereo not drawn) [Compound 4, 1,3-benzodioxole-5-methanol,α-[1-[2,6-dimethoxy-4-(2-propenyl)phenoxy]ethyl]-acetate] | – | – | Not active | 24 nM | 24 nM | IC50 (NF-κB p65; read-out: NF-κB (HeLa) IC50, p65, HeLa cells, TNFα): 3.4 nM
4 | C/C=C/c1cc(OC)c2c(c1)C(C)C(c1cc(OC)c(OC)c(OC)c1)O2 (centres unmarked) [Compound 5, benzofuran, 2,3-dihydro-7-methoxy-3-methyl-5-(1E)-1-yl-2-(3,4,5-trimethoxyphenyl)] | Not active | 3110 nM | Not active | 3 nM | 3 nM | –
5 | CC(=O)O[C@H]1C(=O)[C@@]2(C)[C@H]([C@H](OC(=O)c3ccccc3)[C@]3(O)C[C@H](OC(=O)[C@H](O)[C@@H](NC(=O)c4ccccc4)c4ccccc4)C(C)=C1C3(C)C)[C@]1(OC(C)=O)CO[C@@H]1C[C@@H]2O [paclitaxel, reference compound] | – | – | – | – | – | EC50 (HT-29 cells; Homo sapiens, HT-29, 72 h): 0.5 nM; IC50 (HT-29 cells; Homo sapiens, HT-29, read-out: Cytotoxicity (HT-29) IC50): 0.5 nM
